The values below come from publication PMC4750707 (Antimicrobial Agents and Chemotherapy, 2016).

In brackets after ≈: the same amount, converted by molar mass.

The test system of one experiment is E. coli. The experiment can be described thus: Broth microdilution MIC. Format: cell-based. To be noted: Escherichia coli. In a few lines: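 MICs by CLSI broth microdilution in cation-adjusted Mueller-Hinton broth. Strains grown in BHI broth at 35°C: E. coli K-12, P. aeruginosa 1771 and S. aureus ATCC 29213. H. influenzae Rd grown in BHI with Haemophilus test medium supplement (hemin and β-NAD, 15 μg/ml each).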

The target in the next experiment is T1, E. coli PBP1a (Escherichia coli, UniProt P02918).
T1 sequence (P02918 1-850): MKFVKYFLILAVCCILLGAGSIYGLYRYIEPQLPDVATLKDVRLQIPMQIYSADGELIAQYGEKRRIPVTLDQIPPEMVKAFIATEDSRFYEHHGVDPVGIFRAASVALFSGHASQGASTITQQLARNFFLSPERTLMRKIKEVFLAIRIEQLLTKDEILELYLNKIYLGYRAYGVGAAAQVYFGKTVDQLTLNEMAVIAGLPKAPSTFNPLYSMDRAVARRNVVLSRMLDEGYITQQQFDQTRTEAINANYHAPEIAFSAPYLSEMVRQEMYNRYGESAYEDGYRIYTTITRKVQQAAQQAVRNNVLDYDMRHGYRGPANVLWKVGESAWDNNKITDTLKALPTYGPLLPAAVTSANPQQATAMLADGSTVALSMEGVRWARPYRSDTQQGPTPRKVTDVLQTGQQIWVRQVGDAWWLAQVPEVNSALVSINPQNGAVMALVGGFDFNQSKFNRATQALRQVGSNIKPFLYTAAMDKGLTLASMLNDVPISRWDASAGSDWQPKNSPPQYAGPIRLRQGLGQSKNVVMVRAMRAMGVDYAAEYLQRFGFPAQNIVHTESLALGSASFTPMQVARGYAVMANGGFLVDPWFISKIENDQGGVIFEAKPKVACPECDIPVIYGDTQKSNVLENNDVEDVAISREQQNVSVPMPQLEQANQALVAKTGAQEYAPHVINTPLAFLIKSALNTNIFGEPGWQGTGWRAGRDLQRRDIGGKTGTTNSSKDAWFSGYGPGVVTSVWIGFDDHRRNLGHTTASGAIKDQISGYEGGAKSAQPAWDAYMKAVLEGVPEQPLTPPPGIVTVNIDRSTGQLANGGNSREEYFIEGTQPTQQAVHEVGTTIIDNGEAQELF
The experiment in a line: PBP competition assay with Bocillin FL. The experiment is classed as binding. In a few lines: (§1)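 E. coli K-12 or P. aeruginosa 1771 grown in BHI at 35°C to A600 ~1.5. Cells in 50 mM phosphate pH 7.0 were French-pressed; membranes pelleted at 150,000 × g. Membranes (10–20 μg protein) were pre-incubated with test compound 10 min at 30°C, then Bocillin FL (100 μM final) 20 min. SDS-PAGE, fluorescence scan. IC50 in μg/ml from ≥8 concentrations versus no-drug control.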

For the next experiment, the target named is T2, E. coli PBP3 (Escherichia coli, UniProt P0AD68).
T2 sequence (P0AD68 1-588): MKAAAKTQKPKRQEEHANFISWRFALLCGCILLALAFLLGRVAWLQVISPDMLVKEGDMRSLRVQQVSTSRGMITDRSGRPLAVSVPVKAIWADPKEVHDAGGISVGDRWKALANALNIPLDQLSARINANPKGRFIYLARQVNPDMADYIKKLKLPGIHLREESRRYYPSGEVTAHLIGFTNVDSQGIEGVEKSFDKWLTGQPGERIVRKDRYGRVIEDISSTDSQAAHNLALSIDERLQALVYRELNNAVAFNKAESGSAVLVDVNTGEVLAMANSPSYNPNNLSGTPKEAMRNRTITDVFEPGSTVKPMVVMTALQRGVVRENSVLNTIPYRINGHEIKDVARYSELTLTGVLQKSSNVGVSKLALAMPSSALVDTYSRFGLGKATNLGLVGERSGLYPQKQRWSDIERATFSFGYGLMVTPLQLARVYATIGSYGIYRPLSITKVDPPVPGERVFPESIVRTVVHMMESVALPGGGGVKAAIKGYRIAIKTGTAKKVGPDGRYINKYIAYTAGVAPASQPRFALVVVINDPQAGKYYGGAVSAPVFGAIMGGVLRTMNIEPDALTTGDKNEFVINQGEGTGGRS
The experiment in a line: PBP competition assay with Bocillin FL. The experiment is classed as binding. In short, it runs like this: as §1

Another experiment addresses E. coli PBP4 (Escherichia coli, UniProt P24228). The experiment in a line: PBP competition assay with Bocillin FL. Format: binding. In short, it runs like this: as §1
Another experiment addresses T3, P. aeruginosa PBP2 (Pseudomonas aeruginosa, UniProt Q9X6V3).
T3 sequence (Q9X6V3 1-646): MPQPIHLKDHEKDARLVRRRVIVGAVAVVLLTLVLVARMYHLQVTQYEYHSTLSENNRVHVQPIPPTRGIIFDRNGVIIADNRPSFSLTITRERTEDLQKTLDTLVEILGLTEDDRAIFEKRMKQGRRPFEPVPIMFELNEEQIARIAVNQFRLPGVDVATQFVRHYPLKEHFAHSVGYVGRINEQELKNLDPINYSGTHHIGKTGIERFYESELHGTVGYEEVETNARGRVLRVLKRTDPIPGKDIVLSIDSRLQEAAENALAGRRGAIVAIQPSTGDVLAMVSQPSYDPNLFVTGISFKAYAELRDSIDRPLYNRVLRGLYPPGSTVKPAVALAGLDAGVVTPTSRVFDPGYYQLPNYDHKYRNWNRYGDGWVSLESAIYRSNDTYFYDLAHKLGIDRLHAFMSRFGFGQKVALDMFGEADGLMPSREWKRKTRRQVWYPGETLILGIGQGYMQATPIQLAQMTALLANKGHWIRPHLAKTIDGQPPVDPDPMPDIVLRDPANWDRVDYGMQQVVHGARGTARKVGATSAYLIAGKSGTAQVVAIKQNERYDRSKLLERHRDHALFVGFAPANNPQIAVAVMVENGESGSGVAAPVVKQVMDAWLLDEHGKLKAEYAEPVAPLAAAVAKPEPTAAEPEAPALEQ
The experiment in a line: PBP competition assay with Bocillin FL. The experiment is classed as binding. In a few lines: as §1

In the experiment on E. coli, `NC(=O)[C@@H]1CC[C@@H]2CN1C(=O)N2OS(=O)(=O)O` [AVI, avibactam] came in with an MIC of 8 mg/L (≈ 30.2 µM). For the same compound, the IC50 on E. coli PBP1a was above 49 µM; on E. coli PBP3, above 49 µM; on E. coli PBP4 it was above 49 µM; at P. aeruginosa PBP2 it was 4.15 µM.
With `CC(C)(O/N=C(\C(=O)N[C@@H]1C(=O)N2C(C(=O)[O-])=C(C[n+]3ccccc3)CS[C@H]12)c1csc(N)n1)C(=O)O` [CAZ, ceftazidime], in the experiment with E. coli, the MIC is 0.5 mg/L (≈ 0.915 µM). Moreover, the half-maximal inhibitory concentration (IC50) was 27.4 µM at E. coli PBP1a, 0.366 µM at E. coli PBP3, above 45.7 µM on E. coli PBP4 and above 45.7 µM on P. aeruginosa PBP2.
As for `CC1(C)S[C@@H]2[C@H](/N=C/N3CCCCCC3)C(=O)N2[C@H]1C(=O)O` [MEC, amdinocillin], the MIC against E. coli was in the range of 0.06 to 0.1 mg/L (≈ 0.184 to 0.307 µM). For the same compound, the IC50 at E. coli PBP1a is above 39.9 µM; on E. coli PBP3, above 39.9 µM; at E. coli PBP4, above 39.9 µM; on P. aeruginosa PBP2 it was 0.645 µM.
